# Legend:
# [1] = tested on: SJSA-1; settings: SJSA-1 proliferation assay, in vitro; cited from earlier work
# [2] = tested on: advanced or metastatic solid tumors; test: Antitumor activity, investigator-assessed per RECIST v1.1, PFS by Kaplan–Meier; type: in vivo, human; settings: for duration of stable disease: WDLPS; for duration of response: partial response
# [3] = tested on: growth differentiation factor 15 (GDF-15); type: in vivo, human; settings: all dose-escalation cohorts, both arms
# Method in brief: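 Blood drawn for GDF-15, a circulating downstream p53 marker measured as a target-engagement surrogate. Dosing was oral, day 1 every 21 days or days 1 and 8 every 28 days. Cycle 1 sampling: 5 min pre-dose; 1, 2, 3, 4, 5, 6 and 8 h post-dose on day 1; once on days 2, 3, 4, 5 and 8. All dose-escalation cohorts, both arms.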
structure (smiles),measurement,setting,value
Cc1c(C(=O)O)ccc2c3n(nc12)[C@@H]1[C@H](C3)N(CC2CC2)[C@@]2(C(=O)Nc3cc(Cl)ccc32)[C@H]1c1cccc(Cl)c1F [brigimadlin],IC50,[1],12 nM
same,disease control rate,[2]; 12 patients with DDLPS,75%
same,Complete response,[2]; All patients (N = 54),0 n (%)
same,Confirmed objective response,[2]; All patients (N = 54),6 (11.1) n (%)
same,Disease control,[2]; All patients (N = 54),40 (74.1) n (%)
same,Not evaluable (best overall response),[2]; All patients (N = 54),3 (5.6) n (%)
same,Partial response,[2]; All patients (N = 54),6 (11.1) n (%)
same,Progressive disease,[2]; All patients (N = 54),11 (20.4) n (%)
same,Stable disease,[2]; All patients (N = 54),34 (63.0) n (%)
same,overall response rate,[2]; D1D8q4w,8.0%
same,Complete response,[2]; D1D8q4w (n = 25),0 n (%)
same,Confirmed objective response,[2]; D1D8q4w (n = 25),2 (8.0) n (%)
same,Disease control,[2]; D1D8q4w (n = 25),18 (72.0) n (%)
same,Not evaluable (best overall response),[2]; D1D8q4w (n = 25),2 (8.0) n (%)
same,Partial response,[2]; D1D8q4w (n = 25),2 (8.0) n (%)
same,Progressive disease,[2]; D1D8q4w (n = 25),5 (20.0) n (%)
same,Stable disease,[2]; D1D8q4w (n = 25),16 (64.0) n (%)
same,disease control rate,[2]; D1D8q4w arm,72.0%
same,median progression-free survival (PFS),"[2]; D1D8q4w arm, 95% CI: 3.7–18.5",8.0 months
same,overall response rate,[2]; D1q3w,13.8%
same,Complete response,[2]; D1q3w (n = 29),0 n (%)
same,Confirmed objective response,[2]; D1q3w (n = 29),4 (13.8) n (%)
same,Disease control,[2]; D1q3w (n = 29),22 (75.9) n (%)
same,Not evaluable (best overall response),[2]; D1q3w (n = 29),1 (3.4) n (%)
same,Partial response,[2]; D1q3w (n = 29),4 (13.8) n (%)
same,Progressive disease,[2]; D1q3w (n = 29),6 (20.7) n (%)
same,Stable disease,[2]; D1q3w (n = 29),18 (62.1) n (%)
same,disease control rate,[2]; D1q3w arm,75.9%
same,median progression-free survival (PFS),"[2]; D1q3w arm, 95% CI: 3.0–20.7",10.6 months
same,duration of stable disease,[2]; one patient,> 14 months
same,duration of stable disease,[2]; the other two patients,~8 months
same,disease control rate,[2]; all 54 patients,74.1%
same,overall response rate,"[2]; all 54 patients, data cutoff October 24, 2022",11.1%
same,PFS,[2]; all seven patients with WDLPS,> 7.5 months
same,duration of partial response,"[2]; four WDLPS patients, ranging up to about 25 months",≥ 12 months
same,patients achieving PFS ≥14 months,[2]; of seven patients with WDLPS,five
same,patients achieving a partial response,[2]; of seven patients with WDLPS,four
same,patients achieving stable disease,[2]; of seven patients with WDLPS,three
same,patients achieving stable disease,[2]; of the 12 patients with DDLPS,nine
same,duration of response,[2]; one patient with MDM2-amplified intrahepatic cholangiocarcinoma,~12 months
same,duration of response,[2]; one patient with MDM2-amplified pancreatic cancer,> 5.5 months
same,median progression-free survival (PFS),"[2]; overall, preliminary analysis, 95% CI: 3.8–13.5",8.1 months
same,disease control rate,[2]; seven patients with WDLPS,100%
same,tumor reduction (partial response),"[2]; single patient (Fig. 3A), MDM2-amplified WDLPS, 20 mg q3w, starting at cycle 2",31%
same,tumor reduction,"[2]; single patient (Fig. 3A), MDM2-amplified WDLPS, cycle 19, dose reduced to 10 mg",47%
same,tumor reduction (partial response),"[2]; single patient (Fig. 3B), MDM2-amplified WDLPS, 80 mg D1q3w, cycle 3",32%
same,best tumor reduction,"[2]; single patient (Fig. 3B), MDM2-amplified WDLPS, at data cutoff",42%
same,time on treatment,"[2]; single patient (Fig. 3B), MDM2-amplified WDLPS, ongoing at data cutoff",more than 25 months
same,time on treatment before progressive disease,"[2]; single patient (Fig. 3D), MDM2-amplified cholangiocarcinoma",13.3 months
same,growth differentiation factor 15 levels (target engagement),[3],time- and dose-dependent increases

# Source: PMC10401071 (Cancer Discovery, 2023)
